From ChEMBL document CHEMBL3046621, “Fungicidal sesquiterpene dialdehyde cinnamates from Pseudowintera axillaris” (2006)

Legend:
Format in all cases: functional
Phytophthora infestans [1] = test: Antifungal activity against Phytophthora infestans assessed as inhibition of late tomato blight disease on tomato cultivar Rutgers plants at 100 ppm measured 24 hr post fungal inoculation relative to untreated control
How it was run: (§1)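 Whole-plant protectant test: pure compounds in acetone, serially diluted in acetone to 6.25, 25 or 100 ppm and applied to plants.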

[2] = tested on: Puccinia graminis f. tritici; test: Antifungal activity against Puccinia graminis f. tritici assessed as inhibition of wheat stem rust disease on wheat cultivar Yuma at 6.25 ppm measured 24 hr post fungal inoculation relative to untreated control; how it was run: as §1
Phytophthora infestans [3] = test: Antifungal activity against Phytophthora infestans assessed as inhibition of late tomato blight disease on tomato cultivar Rutgers plants at 6.25 ppm measured 24 hr post fungal inoculation relative to untreated control; how it was run: as §1
Parastagonospora nodorum [4] = test: Antifungal activity against Phaeosphaeria nodorum assessed as inhibition of glume blotch disease on wheat cultivar Yuma plants at 6.25 ppm measured 24 hr post fungal inoculation relative to untreated control; how it was run: as §1
Plasmopara viticola [5] = test: Antifungal activity against Plasmopara viticola assessed as inhibition of grape downy mildew disease on vines cultivar Carignane plants at 100 ppm measured 24 hr post fungal inoculation relative to untreated control; how it was run: as §1
Zymoseptoria tritici [6] = test: Antifungal activity against Zymoseptoria tritici assessed as inhibition of wheat leaf spot disease on wheat cultivar Yuma at 6.25 ppm measured 24 hr post fungal inoculation relative to untreated control; how it was run: as §1
Parastagonospora nodorum [7] = test: Antifungal activity against Phaeosphaeria nodorum assessed as inhibition of glume blotch disease on wheat cultivar Yuma plants at 100 ppm measured 24 hr post fungal inoculation relative to untreated control; how it was run: as §1
Plasmopara viticola [8] = test: Antifungal activity against Plasmopara viticola assessed as inhibition of grape downy mildew disease on vines cultivar Carignane plants at 6.25 ppm measured 24 hr post fungal inoculation relative to untreated control; how it was run: as §1
[9] = tested on: Puccinia graminis f. tritici; test: Antifungal activity against Puccinia graminis f. tritici assessed as inhibition of wheat stem rust disease on wheat cultivar Yuma at 25 ppm measured 24 hr post fungal inoculation relative to untreated control; how it was run: as §1
Plasmopara viticola [10] = test: Antifungal activity against Plasmopara viticola assessed as inhibition of grape downy mildew disease on vines cultivar Carignane plants at 25 ppm measured 24 hr post fungal inoculation relative to untreated control; how it was run: as §1
[11] = tested on: Puccinia graminis f. tritici; test: Antifungal activity against Puccinia graminis f. tritici assessed as inhibition of wheat stem rust disease on wheat cultivar Yuma at 100 ppm measured 24 hr post fungal inoculation relative to untreated control; how it was run: as §1
Zymoseptoria tritici [12] = test: Antifungal activity against Zymoseptoria tritici assessed as inhibition of wheat leaf spot disease on wheat cultivar Yuma at 100 ppm measured 24 hr post fungal inoculation relative to untreated control; how it was run: as §1
Zymoseptoria tritici [13] = test: Antifungal activity against Zymoseptoria tritici assessed as inhibition of wheat leaf spot disease on wheat cultivar Yuma at 25 ppm measured 24 hr post fungal inoculation relative to untreated control; how it was run: as §1
Parastagonospora nodorum [14] = test: Antifungal activity against Phaeosphaeria nodorum assessed as inhibition of glume blotch disease on wheat cultivar Yuma plants at 25 ppm measured 24 hr post fungal inoculation relative to untreated control; how it was run: as §1
Phytophthora infestans [15] = test: Antifungal activity against Phytophthora infestans assessed as inhibition of late tomato blight disease on tomato cultivar Rutgers plants at 25 ppm measured 24 hr post fungal inoculation relative to untreated control; how it was run: as §1
Parastagonospora nodorum [16] = test: Antifungal activity against Phaeosphaeria nodorum assessed as inhibition of glume blotch disease on wheat cultivar Yuma plants at 100 ppm measured 96 hr post fungal inoculation relative to untreated control; how it was run: as §1
Parastagonospora nodorum [17] = test: Antifungal activity against Phaeosphaeria nodorum assessed as inhibition of glume blotch disease on wheat cultivar Yuma plants at 25 ppm measured 96 hr post fungal inoculation relative to untreated control; how it was run: as §1
Phytophthora infestans [18] = test: Antifungal activity against Phytophthora infestans assessed as inhibition of late tomato blight disease on tomato cultivar Rutgers plants at 100 ppm measured 96 hr post fungal inoculation relative to untreated control; how it was run: as §1
Plasmopara viticola [19] = test: Antifungal activity against Plasmopara viticola assessed as inhibition of grape downy mildew disease on vines cultivar Carignane plants at 100 ppm measured 96 hr post fungal inoculation relative to untreated control; how it was run: as §1
Phytophthora infestans [20] = test: Antifungal activity against Phytophthora infestans assessed as inhibition of late tomato blight disease on tomato cultivar Rutgers plants at 25 ppm measured 96 hr post fungal inoculation relative to untreated control; how it was run: as §1
Plasmopara viticola [21] = test: Antifungal activity against Plasmopara viticola assessed as inhibition of grape downy mildew disease on vines cultivar Carignane plants at 25 ppm measured 96 hr post fungal inoculation relative to untreated control; how it was run: as §1

| Structure (SMILES) | inhibition at 100 ppm (Phytophthora infestans [1]) [%] | inhibition at 6.25 ppm [2] [%] | inhibition at 6.25 ppm (Phytophthora infestans [3]) [%] | inhibition at 6.25 ppm (Parastagonospora nodorum [4]) [%] | inhibition at 100 ppm (Plasmopara viticola [5]) [%] | inhibition at 6.25 ppm (Zymoseptoria tritici [6]) [%] | inhibition at 100 ppm (Parastagonospora nodorum [7]) [%] | inhibition at 6.25 ppm (Plasmopara viticola [8]) [%] | inhibition at 25 ppm [9] [%] | inhibition at 25 ppm (Plasmopara viticola [10]) [%] | inhibition at 100 ppm [11] [%] | inhibition at 100 ppm (Zymoseptoria tritici [12]) [%] | inhibition at 25 ppm (Zymoseptoria tritici [13]) [%] | inhibition at 25 ppm (Parastagonospora nodorum [14]) [%] | inhibition at 25 ppm (Phytophthora infestans [15]) [%] | further results |
| --- | --- | --- | --- | --- | --- | --- | --- | --- | --- | --- | --- | --- | --- | --- | --- | --- |
| C=C1[C@@H]2[C@@H](O)C=C3[C@@H](OC)O[C@@H](OC)[C@@H]3[C@@]2(C)[C@H](OC(=O)CCc2ccccc2)C[C@@H]1C | 0 | 42 | 0 | 0 | 0 | 0 | 0 | 0 | 9 | 0 | 9 | 90 | 17 | 0 | 0 | – |
| C=C1[C@@H]2[C@@H](O)C=C3[C@@H](OC)O[C@@H](OC)[C@@H]3[C@@]2(C)[C@H](O)C[C@@H]1C | 0 | – | – | – | 0 | – | 0 | – | – | – | 0 | 11 | – | – | – | – |
| C=C1[C@@H]2C(=O)C=C3[C@@H](OC)O[C@@H](OC)[C@@H]3[C@@]2(C)[C@H](OC(=O)/C=C/c2ccccc2)C[C@@H]1C | 0 | – | – | – | 0 | – | 0 | – | – | – | 0 | 0 | – | – | – | – |
| C=C1[C@@H]2[C@@H](OC)C=C3[C@@H](OC)O[C@@H](OC)[C@@H]3[C@@]2(C)[C@H](O)C[C@@H]1C | 0 | – | – | – | 0 | – | 0 | – | – | – | 0 | 0 | – | – | – | – |
| C=C1[C@@H](C)C[C@@H](OC(=O)/C=C/c2ccccc2)[C@@]2(C)[C@H]1CC=C(CO)[C@@H]2CO | 58 | 0 | -6 | 0 | 70 | 0 | 0 | 4 | 0 | 22 | 0 | 0 | 0 | 0 | 8 | – |
| C=C1[C@@H](C)C[C@@H](OC(=O)/C=C/c2ccccc2)[C@]2(C)[C@@H](C=O)C(C=O)=CC[C@@H]12 [Paxidal] | 69 | – | – | – | 51 | – | 17 | – | 0 | 23 | 0 | 7 | 0 | 0 | 57 | inhibition at 100 ppm (Parastagonospora nodorum [16]): 18%; inhibition at 25 ppm (Parastagonospora nodorum [17]): 0%; inhibition at 100 ppm (Phytophthora infestans [18]): 9%; inhibition at 100 ppm (Plasmopara viticola [19]): 0%; inhibition at 25 ppm (Phytophthora infestans [20]): 18%; inhibition at 25 ppm (Plasmopara viticola [21]): 0% |
